Tests used:
[1] = Antiproliferation activity against human RS4:11 cells expressing wild type FLT3 after 72 hrs by MTS method; assay type: functional; conditions: RS4-11, 72 h
[2] = system: MOLT-4; assay: Antiproliferation activity against human MOLT4 after 72 hrs by MTS method; assay type: functional; conditions: MOLT-4, 72 h
[3] = system: U-937; assay: Antiproliferation activity against human FLT3 gene-deficient U937 cells after 72 hrs by MTS method; assay type: functional; conditions: U-937, 72 h
[4] = system: MV4-11; assay: Antiproliferation activity against FLT3/ITD harboring human MV4-11 cells after 72 hrs by MTS method; assay type: functional; conditions: MV4-11, 72 h
[5] = system: K562; assay: Antiproliferation activity against human K562 cells expressing wild type BCR/ABL after 72 hrs by MTS method; assay type: functional; conditions: K562, 72 h
[6] = biological target: T1, Aurora kinase A (Homo sapiens, UniProt O14965); assay: Inhibition of recombinant GST-tagged Aurora A expressed in Sf9 insect cells after 90 mins by Kinase-Glo assay
T1 sequence (O14965 whole entry): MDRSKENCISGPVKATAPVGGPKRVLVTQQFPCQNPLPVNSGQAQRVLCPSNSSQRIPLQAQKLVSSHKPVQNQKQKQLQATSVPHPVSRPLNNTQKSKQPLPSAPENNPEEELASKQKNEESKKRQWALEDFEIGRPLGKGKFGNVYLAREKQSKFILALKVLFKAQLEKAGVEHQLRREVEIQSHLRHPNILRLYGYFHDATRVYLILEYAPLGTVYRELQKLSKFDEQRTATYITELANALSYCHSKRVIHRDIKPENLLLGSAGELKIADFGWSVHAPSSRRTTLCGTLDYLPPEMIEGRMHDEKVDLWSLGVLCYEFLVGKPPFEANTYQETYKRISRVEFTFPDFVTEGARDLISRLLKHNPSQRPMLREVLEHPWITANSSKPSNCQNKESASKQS
Procedure, shortened: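 GST-Aurora A kinase domain (S123–S401, 150 ng) from Sf9 cells. Buffer was 50 mM Tris-HCl pH 7.4 with 10 mM NaCl, 10 mM MgCl2, 0.01% BSA and 1 mM DTT. Kinase-Glo Plus was added for 20 min at 25 °C before the luminescence read.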

[7] = system: MOLM-13; assay: Antiproliferation activity against human MOLM13 cells expressing FLT3 mutation assessed as cell viability after 72 hrs by MTS method; assay type: functional; conditions: MOLM-13, 72 h
[8] = biological target: T2, Vascular endothelial growth factor receptor 1 (Homo sapiens, UniProt P17948); assay: Inhibition of recombinant GST-tagged VEGFR1 expressed in Sf9 insect cells after 120 mins by Kinase-Glo assay
T2 sequence (P17948 whole entry, the tested form may be a part): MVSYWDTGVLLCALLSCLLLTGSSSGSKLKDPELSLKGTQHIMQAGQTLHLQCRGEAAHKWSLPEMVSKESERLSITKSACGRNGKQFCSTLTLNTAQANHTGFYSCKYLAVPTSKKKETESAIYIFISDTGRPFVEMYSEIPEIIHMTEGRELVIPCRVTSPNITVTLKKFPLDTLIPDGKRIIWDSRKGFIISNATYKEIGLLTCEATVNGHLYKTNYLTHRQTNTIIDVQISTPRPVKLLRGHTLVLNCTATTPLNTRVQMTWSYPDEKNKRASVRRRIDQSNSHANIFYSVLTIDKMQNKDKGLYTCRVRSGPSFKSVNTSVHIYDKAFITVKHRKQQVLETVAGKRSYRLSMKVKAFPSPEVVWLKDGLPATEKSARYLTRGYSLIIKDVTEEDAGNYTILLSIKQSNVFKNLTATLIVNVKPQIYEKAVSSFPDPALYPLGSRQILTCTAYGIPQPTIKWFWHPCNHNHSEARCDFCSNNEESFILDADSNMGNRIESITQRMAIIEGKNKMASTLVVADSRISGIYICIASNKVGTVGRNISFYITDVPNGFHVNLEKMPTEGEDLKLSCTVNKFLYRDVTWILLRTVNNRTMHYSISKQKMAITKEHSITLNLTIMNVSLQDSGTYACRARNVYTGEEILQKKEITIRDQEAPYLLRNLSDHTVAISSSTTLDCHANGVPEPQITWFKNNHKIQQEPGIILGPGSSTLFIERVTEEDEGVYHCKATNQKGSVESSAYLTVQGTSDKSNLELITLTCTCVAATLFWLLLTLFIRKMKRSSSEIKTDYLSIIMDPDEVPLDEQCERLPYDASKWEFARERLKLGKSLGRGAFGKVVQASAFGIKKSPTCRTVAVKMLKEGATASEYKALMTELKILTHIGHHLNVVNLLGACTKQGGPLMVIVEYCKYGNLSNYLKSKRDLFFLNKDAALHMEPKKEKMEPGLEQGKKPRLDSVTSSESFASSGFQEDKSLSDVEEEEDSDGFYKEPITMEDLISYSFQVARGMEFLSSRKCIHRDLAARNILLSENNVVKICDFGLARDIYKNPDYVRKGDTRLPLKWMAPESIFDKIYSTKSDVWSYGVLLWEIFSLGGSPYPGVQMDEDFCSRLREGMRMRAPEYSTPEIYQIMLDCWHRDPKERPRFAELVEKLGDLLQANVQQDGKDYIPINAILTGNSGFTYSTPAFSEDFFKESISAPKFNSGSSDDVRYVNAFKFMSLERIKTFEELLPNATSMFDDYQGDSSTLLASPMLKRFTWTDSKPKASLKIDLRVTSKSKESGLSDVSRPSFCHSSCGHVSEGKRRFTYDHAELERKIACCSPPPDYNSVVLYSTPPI
Procedure, shortened: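 GST-VEGFR1 (R781–I1338) or GST-VEGFR2 (V789–V1356) kinase domain, 50–100 ng, from Sf9 cells. Read-out was Kinase-Glo Plus luminescence.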

[9] = biological target: T3, Vascular endothelial growth factor receptor 2 (Homo sapiens, UniProt P35968); assay: Inhibition of recombinant GST-tagged VEGFR2 expressed in Sf9 insect cells at 1 uM after 120 mins by Kinase-Glo assay
T3 sequence (P35968 whole entry, the tested form may be a part): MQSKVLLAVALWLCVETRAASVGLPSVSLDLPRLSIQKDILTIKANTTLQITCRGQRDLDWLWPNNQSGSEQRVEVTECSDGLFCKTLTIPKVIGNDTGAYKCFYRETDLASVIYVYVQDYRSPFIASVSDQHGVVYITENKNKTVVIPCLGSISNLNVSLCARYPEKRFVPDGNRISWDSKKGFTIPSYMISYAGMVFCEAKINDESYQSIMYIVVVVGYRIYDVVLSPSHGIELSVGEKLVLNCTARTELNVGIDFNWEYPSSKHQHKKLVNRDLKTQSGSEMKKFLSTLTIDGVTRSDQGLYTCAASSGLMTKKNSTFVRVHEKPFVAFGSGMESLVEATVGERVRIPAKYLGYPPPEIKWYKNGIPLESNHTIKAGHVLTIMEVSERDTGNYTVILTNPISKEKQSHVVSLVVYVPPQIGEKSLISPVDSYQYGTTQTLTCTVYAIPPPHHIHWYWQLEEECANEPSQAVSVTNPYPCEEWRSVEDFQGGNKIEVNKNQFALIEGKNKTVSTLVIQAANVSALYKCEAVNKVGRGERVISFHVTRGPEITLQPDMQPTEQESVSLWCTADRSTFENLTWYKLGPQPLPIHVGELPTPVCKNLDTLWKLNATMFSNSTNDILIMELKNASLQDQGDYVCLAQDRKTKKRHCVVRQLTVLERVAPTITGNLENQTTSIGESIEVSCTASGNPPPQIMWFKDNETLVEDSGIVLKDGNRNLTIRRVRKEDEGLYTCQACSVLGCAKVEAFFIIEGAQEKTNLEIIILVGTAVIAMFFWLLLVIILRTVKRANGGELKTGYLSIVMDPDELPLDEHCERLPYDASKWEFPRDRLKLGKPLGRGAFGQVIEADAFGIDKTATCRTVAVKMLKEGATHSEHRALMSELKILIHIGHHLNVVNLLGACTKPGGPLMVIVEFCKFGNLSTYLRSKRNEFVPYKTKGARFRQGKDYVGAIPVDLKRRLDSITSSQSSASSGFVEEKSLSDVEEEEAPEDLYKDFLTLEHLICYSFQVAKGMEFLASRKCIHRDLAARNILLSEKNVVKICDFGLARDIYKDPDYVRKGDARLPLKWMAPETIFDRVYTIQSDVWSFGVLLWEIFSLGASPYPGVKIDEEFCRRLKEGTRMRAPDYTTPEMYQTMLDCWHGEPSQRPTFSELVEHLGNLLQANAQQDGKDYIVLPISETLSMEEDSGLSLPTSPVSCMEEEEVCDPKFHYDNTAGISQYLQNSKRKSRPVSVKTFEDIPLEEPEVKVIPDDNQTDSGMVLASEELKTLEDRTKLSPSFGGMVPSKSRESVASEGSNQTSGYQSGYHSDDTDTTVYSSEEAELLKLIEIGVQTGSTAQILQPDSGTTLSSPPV

[10] = biological target: T4, Receptor-type tyrosine-protein kinase FLT3 (Homo sapiens, UniProt P36888); assay: Inhibition of GST-tagged FLT3 expressing wild type kinase domain expressed in Sf9 insect cells after 4 hrs by Kinase-Glo assay
T4 sequence (P36888 whole entry): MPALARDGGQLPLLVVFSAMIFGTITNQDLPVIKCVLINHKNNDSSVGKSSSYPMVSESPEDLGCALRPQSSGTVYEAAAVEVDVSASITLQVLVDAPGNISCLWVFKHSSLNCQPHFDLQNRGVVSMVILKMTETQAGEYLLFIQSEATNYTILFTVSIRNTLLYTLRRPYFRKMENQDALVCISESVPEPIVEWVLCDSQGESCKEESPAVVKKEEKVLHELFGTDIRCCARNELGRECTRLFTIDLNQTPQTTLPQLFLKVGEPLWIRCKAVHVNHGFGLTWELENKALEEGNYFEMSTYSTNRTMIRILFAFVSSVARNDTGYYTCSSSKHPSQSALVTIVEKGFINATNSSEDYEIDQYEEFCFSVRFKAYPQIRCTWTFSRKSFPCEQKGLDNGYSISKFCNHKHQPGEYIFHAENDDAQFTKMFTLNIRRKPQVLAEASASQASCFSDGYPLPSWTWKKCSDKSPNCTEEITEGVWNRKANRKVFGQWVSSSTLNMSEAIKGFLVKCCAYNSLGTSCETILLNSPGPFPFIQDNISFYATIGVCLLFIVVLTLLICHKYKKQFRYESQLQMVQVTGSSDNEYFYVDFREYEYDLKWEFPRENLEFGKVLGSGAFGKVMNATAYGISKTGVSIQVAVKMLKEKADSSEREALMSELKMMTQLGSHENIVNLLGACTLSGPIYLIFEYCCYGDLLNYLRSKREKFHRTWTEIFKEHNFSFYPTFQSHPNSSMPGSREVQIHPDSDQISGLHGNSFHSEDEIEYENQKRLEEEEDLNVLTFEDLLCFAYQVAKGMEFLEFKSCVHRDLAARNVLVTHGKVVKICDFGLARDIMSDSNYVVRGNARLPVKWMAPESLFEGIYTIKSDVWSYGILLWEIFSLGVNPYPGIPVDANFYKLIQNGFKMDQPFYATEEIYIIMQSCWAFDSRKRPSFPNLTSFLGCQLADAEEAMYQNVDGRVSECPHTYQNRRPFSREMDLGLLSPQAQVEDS

[11] = biological target: T3, Vascular endothelial growth factor receptor 2; assay: Inhibition of recombinant GST-tagged VEGFR2 expressed in Sf9 insect cells after 120 mins by Kinase-Glo assay; assay type: cell-based
[12] = biological target: T2, Vascular endothelial growth factor receptor 1; assay: Inhibition of recombinant GST-tagged VEGFR1 expressed in Sf9 insect cells at 1 uM after 120 mins by Kinase-Glo assay
[13] = Ratio GI50 for human MOLM13 cells to IC50 for GST-tagged FLT3 expressing wild type kinase domain; assay type: functional, MOLM-13

| GI50 [2] [nM] | GI50 [3] [nM] | GI50 [4] [nM] | GI50 [5] [nM] | IC50 [6] [nM] | GI50 [7] [nM] | IC50 [8] [nM] | inhibition [9] [%] | IC50 [10] [nM] | IC50 [11] [nM] | inhibition [12] [%] | Structure (SMILES) | GI50 [1] [nM] | Ratio [13] |
| --- | --- | --- | --- | --- | --- | --- | --- | --- | --- | --- | --- | --- | --- |
| 6700 | 19000 | 40 | > 20000 |  |  |  |  |  |  |  | Cc1ccc(F)c(NC(=O)Nc2ccc(-c3cccc4[nH]nc(N)c34)cc2)c1 [LINIFANIB] | 9200 |  |
|  |  |  |  | 680 | 380 | > 1000 | 55 | 10 |  |  | Cc1nc(NCCCN2CCOCC2)cc(Nc2cc(-c3cccc(NS(=O)(=O)c4ccccc4)c3)n[nH]2)n1 |  |  |
|  |  |  |  | 220 | 67 |  |  | 350 | 560 | 52 | O=C(Nc1cc(-c2cccc(NS(=O)(=O)c3ccccc3)c2)n[nH]1)c1ccc(CN2CCOCC2)cc1 |  |  |
|  |  |  |  | 540 | 120 | > 1000 |  | 10 | > 1000 |  | Cc1nc(Nc2cc(-c3cccc(NS(=O)(=O)c4ccccc4)c3)n[nH]2)cc(N2CCC(O)CC2)n1 |  | 12 |

Reference: ChEMBL document CHEMBL1806486, “Discovery and evaluation of 3-phenyl-1H-5-pyrazolylamine-based derivatives as potent, selective and efficacious inhibitors of FMS-like tyrosine kinase-3 (FLT3)” (Bioorg Med Chem, 2011)
